Experimental data pooled from the literature.
Lines come from different studies, so protocols differ.

| Compound | species | matrix | route | dose | time | setting | concentration |
| --- | --- | --- | --- | --- | --- | --- | --- |
| CC(C)c1cc(C(=O)NCCN)c2cnn(C(C)C)c2n1 | female BALB/c mouse | plasma | intraperitoneal | 50 mg/kg | 1 h | – | 2860 ng/mL |
| Cc1ccc2c(c1)C(=O)[C@]1(O)CCN(c3ccc4nc(C)ccc4c3)C1=N2 | mouse | brain | subcutaneous | 10 mg/kg | 30 min | single dose | 3.7 µM |
| CC(C)n1ncc2c(C(=O)NCC3(C)CNC3)cc(C3CC3)nc21 | female BALB/c mouse | plasma | intraperitoneal | 50 mg/kg | 4 h | – | 1230 ng/mL |
| O=C1CCC(N2Cc3cc(C4CCN(Cc5ccccc5)CC4)ccc3C2=O)C(=O)N1 (stereo not drawn) | male CD-1 mouse | plasma | intravenous | 1 mg/kg | 15 min | – | 136 ng/mL |
| CC1(C)NC(=O)N(c2ccc(F)c(S(C)(=O)=O)c2)C1=O | male Swiss mouse | plasma | oral | 100 mg/kg | 24 h | – | 130 ng/mL |
| CC(C)(C)S(=O)(=O)c1cc2c(Nc3ccc4scnc4c3)ncnc2cc1OCCOP(=O)(O)O | BALB/c mouse | plasma | oral | 10 mg/kg | 30 min | – | 1150 ng/mL |
| CC1(C)NC(=O)N(c2ccc(F)c(Br)c2)C1=O | male Swiss mouse | plasma | oral | 100 mg/kg | 24 h | – | 12500 ng/mL |
| NCc1cc2c(cc1F)C(=O)N(C1CCC(=O)NC1=O)C2 (stereo not drawn) | male CD-1 mouse | plasma | oral | 10 mg/kg | 40.2 min | – | 85.3 ng/mL |
| Cc1nc2ccc(OCc3ccc(C(F)(F)F)cc3)cc2[nH]1 | male BALB/c mouse | brain | intravenous | 1 mg/kg | 72 h | – | 2.9 ng/g |
